Experimental data: ChEMBL document CHEMBL2380226, “Novel dual cyclooxygenase and lipoxygenase inhibitors targeting hyaluronan-CD44v6 pathway and inducing cytotoxicity in colon cancer cells” (Bioorg Med Chem, 2013)
pIC50: −log10 of the molar value. Activity calls are given as the source filed them. The calls are words filed in the database; no cut-off is given here.

biological target: not listed separately; test: Inhibition of potato 5-LOX using arachidonic acid as substrate assessed as production of hydroperoxides after 5 mins […]; design: species or system Solanum tuberosum; conditions: not given
Outline: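 Potato 5-LOX was tested with a commercial lipoxygenase screening kit that measures hydroperoxides. Compounds were dissolved in minimal DMSO and diluted in the supplied buffer. The reaction was started with arachidonic acid and shaken for 5 min. Chromogen was added, shaken for 5 min, and absorbance read at 500 nm. Percent inhibition was taken against control, and IC50 was derived from the concentration-inhibition curve from duplicate determinations.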

Row | Structure (SMILES) | pIC50
1 | CC(C)(C)c1cc(/C=C2\SC(=N)NC2=O)cc(C(C)(C)C)c1O [DARBUFELONE] | 6.11
2 | CC(C)(C)C1=CC(=NNC(=O)c2ccccc2)C=C(C(C)(C)C)C1=O | 5.29
3 | CC(C)(C)C1=CC(=NNC(=O)c2ccncc2)C=C(C(C)(C)C)C1=O | 4.70

system: HT-29; test: Inhibition of hyaluronan-induced CD44 antigen variant exon 6 activity in human HT29 cells assessed as decrease in 5-LOX expression at 10 uM; format: cell-based; conditions: not given

Row | Structure (SMILES) | inhibition
4 | CC(C)(C)C1=CC(=NNC(=O)c2ccccc2)C=C(C(C)(C)C)C1=O | Active
5 | CC(C)(C)C1=CC(=NNC(=O)c2ccncc2)C=C(C(C)(C)C)C1=O | Active

system: not listed separately; test: Cytotoxicity against mouse APC10.1 cells assessed as decrease in cell survival after 18 hrs by MTS assay; format: functional, cell-based; conditions: not given
Outline: (§1)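 Cells were harvested, counted and seeded at 20 × 10^3 per well. After 18 h the medium was replaced with medium containing the agents. MTS/PMS reagent was freshly prepared at 2/0.92 mg/mL in DPBS and added in excess, then incubated at 5% CO2. Absorbance was read at 490 nm at 90 min, and cell-free blank absorbance was subtracted. IC50 is the concentration giving 50% inhibition of proliferation, reported as mean ± S.D. (three replicates of 4 independent analyses).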

Row | Structure (SMILES) | pIC50
6 | CC(C)(C)C1=CC(=NNC(=O)c2ccccc2)C=C(C(C)(C)C)C1=O | 4.70
7 | CC(C)(C)C1=CC(=NNC(=O)c2ccncc2)C=C(C(C)(C)C)C1=O | 5.05

species on record: Ovis aries; test: Selectivity ratio of IC50 for sheep placental COX-2 to IC50 for ram seminal vesicle COX-1; format: tissue-based; conditions: not given

Row | Structure (SMILES) | Ratio IC50
8 | CC(C)(C)c1cc(/C=C2\SC(=N)NC2=O)cc(C(C)(C)C)c1O [DARBUFELONE] | 0.014
9 | CC(C)(C)C1=CC(=NNC(=O)c2ccccc2)C=C(C(C)(C)C)C1=O | 0.68
10 | CC(C)(C)C1=CC(=NNC(=O)c2ccncc2)C=C(C(C)(C)C)C1=O | 0.14

biological target: T1, Prostaglandin G/H synthase 1 (Ovis aries, UniProt P05979); test: Inhibition of ram seminal vesicle COX-1 using arachidonic acid as substrate assessed as production of PGF2alpha by enzyme immunoassay in presence of stannous chloride; conditions: not given
T1 sequence (P05979 whole entry): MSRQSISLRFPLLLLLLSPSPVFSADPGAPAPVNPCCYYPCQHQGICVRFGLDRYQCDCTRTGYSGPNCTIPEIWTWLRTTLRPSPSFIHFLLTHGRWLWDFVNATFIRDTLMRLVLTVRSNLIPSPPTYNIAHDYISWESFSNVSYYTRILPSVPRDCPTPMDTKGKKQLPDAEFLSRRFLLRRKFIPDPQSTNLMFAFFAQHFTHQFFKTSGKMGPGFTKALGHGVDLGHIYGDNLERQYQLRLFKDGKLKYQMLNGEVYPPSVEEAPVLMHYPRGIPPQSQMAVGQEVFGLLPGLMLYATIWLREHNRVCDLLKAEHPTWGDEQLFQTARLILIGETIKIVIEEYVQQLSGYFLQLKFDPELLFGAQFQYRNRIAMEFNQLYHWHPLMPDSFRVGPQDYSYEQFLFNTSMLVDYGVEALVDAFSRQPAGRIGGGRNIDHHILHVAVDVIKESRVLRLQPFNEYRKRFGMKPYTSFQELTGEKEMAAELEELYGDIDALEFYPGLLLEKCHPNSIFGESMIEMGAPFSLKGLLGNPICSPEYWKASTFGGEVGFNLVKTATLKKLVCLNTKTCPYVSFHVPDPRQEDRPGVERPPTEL
Outline: (§2)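 PGH2 formed by the enzyme is reduced with stannous chloride to PGF, which is quantified by competitive EIA. PGs compete with a PG-acetylcholinesterase tracer for PG antiserum, and the complex is captured on an anti-rabbit antibody-coated well. Ellman's reagent is developed and absorbance is read at 405 nm. Percent inhibition is taken against control incubations, and IC50 comes from the concentration-inhibition curve.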

Row | Structure (SMILES) | pIC50
11 | CC(C)(C)C1=CC(=NNC(=O)c2ccccc2)C=C(C(C)(C)C)C1=O | 4.85
12 | CC(C)(C)C1=CC(=NNC(=O)c2ccncc2)C=C(C(C)(C)C)C1=O | 4.25

system: not listed separately; test: Inhibition of hyaluronan-induced CD44 antigen variant exon 6 activity in human HT-29 cells expressing Has2 assessed as decrease in cell survival after 18 hrs by MTS assay; format: cell-based; conditions: HT-29, 18 h; outline: as §1

Row | Structure (SMILES) | pIC50
13 | CC(C)(C)C1=CC(=NNC(=O)c2ccccc2)C=C(C(C)(C)C)C1=O | 4.41
14 | CC(C)(C)C1=CC(=NNC(=O)c2ccncc2)C=C(C(C)(C)C)C1=O | 5.27

system: not listed separately; test: Inhibition of hyaluronan-induced CD44 antigen variant exon 6 activity in human HCA-7 cells expressing Has2 assessed as decrease in cell survival after 18 hrs by MTS assay; format: cell-based; conditions: HCA-7, 18 h; outline: as §1

Row | Structure (SMILES) | pIC50
15 | CC(C)(C)C1=CC(=NNC(=O)c2ccccc2)C=C(C(C)(C)C)C1=O | 4.58
16 | CC(C)(C)C1=CC(=NNC(=O)c2ccncc2)C=C(C(C)(C)C)C1=O | 4.41

system: HCA-7; test: Cytotoxicity against human HCA-7 cells assessed as growth inhibition after 18 hrs by MTS assay; format: functional, cell-based; conditions: not given; outline: as §1

Row | Structure (SMILES) | growth inhibition (GI)
17 | CC(C)(C)C1=CC(=NNC(=O)c2ccccc2)C=C(C(C)(C)C)C1=O | Dose-dependent effect
18 | CC(C)(C)C1=CC(=NNC(=O)c2ccncc2)C=C(C(C)(C)C)C1=O | Dose-dependent effect

system: HT-29; test: Inhibition of hyaluronan-induced CD44 antigen variant exon 6 activity in human HT29 cells assessed as decrease in COX-2 expression at 10 uM; format: cell-based; conditions: not given

Row | Structure (SMILES) | inhibition
19 | CC(C)(C)C1=CC(=NNC(=O)c2ccccc2)C=C(C(C)(C)C)C1=O | Active
20 | CC(C)(C)C1=CC(=NNC(=O)c2ccncc2)C=C(C(C)(C)C)C1=O | Active

system: HT-29; test: Cytotoxicity against human HT-29 cells assessed as decrease in cell survival after 18 hrs by MTS assay; format: functional, cell-based; conditions: HT-29, 18 h; outline: as §1

Row | Structure (SMILES) | pIC50
21 | CC(C)(C)C1=CC(=NNC(=O)c2ccccc2)C=C(C(C)(C)C)C1=O | 4.82
22 | CC(C)(C)C1=CC(=NNC(=O)c2ccncc2)C=C(C(C)(C)C)C1=O | 4.82

system: not listed separately; test: Cytotoxicity against human HCA-7 cells assessed as decrease in cell survival after 18 hrs by MTS assay; format: functional, cell-based; conditions: HCA-7, 18 h; outline: as §1

Row | Structure (SMILES) | pIC50
23 | CC(C)(C)C1=CC(=NNC(=O)c2ccccc2)C=C(C(C)(C)C)C1=O | 4.90
24 | CC(C)(C)C1=CC(=NNC(=O)c2ccncc2)C=C(C(C)(C)C)C1=O | 4.92

system: not listed separately; test: Inhibition of hyaluronan-induced CD44 antigen variant exon 6 activity in mouse APC10.1 cells expressing Has2 assessed as decrease in cell survival after 18 hrs by MTS assay; format: cell-based; conditions: not given; outline: as §1

Row | Structure (SMILES) | pIC50
25 | CC(C)(C)C1=CC(=NNC(=O)c2ccccc2)C=C(C(C)(C)C)C1=O | 4.51
26 | CC(C)(C)C1=CC(=NNC(=O)c2ccncc2)C=C(C(C)(C)C)C1=O | 4.74

biological target: T2, Prostaglandin G/H synthase 2 (Ovis aries, UniProt P79208); test: Inhibition of sheep placental COX-2 using arachidonic acid as substrate assessed as production of PGF2alpha by enzyme immunoassay in presence of stannous chloride; conditions: not given; outline: as §2
T2 sequence (P79208 whole entry): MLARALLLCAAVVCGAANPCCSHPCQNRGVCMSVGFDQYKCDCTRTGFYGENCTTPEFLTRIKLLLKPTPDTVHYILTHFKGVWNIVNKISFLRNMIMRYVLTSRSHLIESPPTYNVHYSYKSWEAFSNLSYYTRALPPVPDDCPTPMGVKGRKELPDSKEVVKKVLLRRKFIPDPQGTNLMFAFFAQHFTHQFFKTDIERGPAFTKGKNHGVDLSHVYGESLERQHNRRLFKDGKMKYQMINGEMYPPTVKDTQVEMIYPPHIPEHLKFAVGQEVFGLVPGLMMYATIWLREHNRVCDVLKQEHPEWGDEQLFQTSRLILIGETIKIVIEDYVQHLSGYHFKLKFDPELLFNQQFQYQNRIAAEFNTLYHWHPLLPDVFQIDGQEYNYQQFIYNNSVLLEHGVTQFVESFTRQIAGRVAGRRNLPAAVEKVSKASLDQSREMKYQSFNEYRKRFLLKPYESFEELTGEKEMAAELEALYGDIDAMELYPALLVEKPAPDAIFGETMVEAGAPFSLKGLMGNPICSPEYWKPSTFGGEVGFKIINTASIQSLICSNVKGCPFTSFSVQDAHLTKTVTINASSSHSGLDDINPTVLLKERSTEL

Row | Structure (SMILES) | pIC50
27 | CC(C)(C)C1=CC(=NNC(=O)c2ccccc2)C=C(C(C)(C)C)C1=O | 5.02
28 | CC(C)(C)C1=CC(=NNC(=O)c2ccncc2)C=C(C(C)(C)C)C1=O | 5.12

species on record: Mus musculus; test: Inhibition of hyaluronan-induced CD44 antigen variant exon 6 activity in mouse APC10.1 cells assessed as cell growth inhibition after 18 hrs by MTS assay; format: cell-based; conditions: not given; outline: as §1

Row | Structure (SMILES) | growth inhibition (GI)
29 | CC(C)(C)C1=CC(=NNC(=O)c2ccccc2)C=C(C(C)(C)C)C1=O | Dose-dependent effect
30 | CC(C)(C)C1=CC(=NNC(=O)c2ccncc2)C=C(C(C)(C)C)C1=O | Dose-dependent effect

system: HT-29; test: Cytotoxicity against human HT-29 cells assessed as growth inhibition after 18 hrs by MTS assay; format: functional, cell-based; conditions: not given; outline: as §1

Row | Structure (SMILES) | growth inhibition (GI)
31 | CC(C)(C)C1=CC(=NNC(=O)c2ccccc2)C=C(C(C)(C)C)C1=O | Dose-dependent effect
32 | CC(C)(C)C1=CC(=NNC(=O)c2ccncc2)C=C(C(C)(C)C)C1=O | Dose-dependent effect
